In ChEMBL document CHEMBL1125360 (J Med Chem, 1992):

Legend:
Mus musculus [1] = species: Mus musculus; test: The compound was evaluated for antinociceptive potency using abdominal stretch assay in mice.; format: functional, Abdomen
Method in brief: (§1)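 Mouse antinociception by abdominal stretch or tail flick assay. Test compound given icv. ED50 in nmol/mouse with 95% confidence limits.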

Mus musculus [2] = species: Mus musculus; test: The compound was tested for opioid agonist activity against mouse vas deferens (MVD); format: functional
Method in brief: (§2)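 Electrically stimulated guinea pig ileal longitudinal muscle and mouse vas deferens. For full agonists, 4-6 concentrations gave concentration-response curves compared with standard agonists in the same preparation. IC50 is the concentration giving a half-maximal response, with 95% confidence limits.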

Mus musculus [3] = species: Mus musculus; test: Antagonistic activity against morphine in smooth muscle preparation (MVD); format: functional, Muscle tissue
Method in brief: (§3)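 Electrically stimulated guinea pig ileal longitudinal muscle or mouse vas deferens. Test ligand incubated 15 min before standard agonist challenge (morphine, ethylketazocine or DADLE). Ligand at 100 nM, or at 10, 20 or 30 nM when it had agonist activity, kept at or below its ED20.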

Cavia porcellus [4] = species: Cavia porcellus; test: The compound was tested for opioid agonist activity against guinea pig ileal longitudinal muscle (GPI); format: functional, Muscle tissue; method in brief: as §2
[5] = test system: Delta-type opioid receptor; test: Selectivity for kappa to delta opioid receptors was determined; conditions: Cavia porcellus
Cavia porcellus [6] = species: Cavia porcellus; test: Antagonistic activity against morphine in guinea pig ileal longitudinal muscle (GPI); format: functional, Muscle tissue; method in brief: as §3
[7] = The compound was evaluated for binding affinity against Opioid receptor delta 1 in guinea pig brain membrane using [3H]- DPDPE as ligand
[8] = target: Mu-type opioid receptor (Cavia porcellus) (UniProt P97266); test: Selectivity for mu to delta opioid receptors was determined
Sequence of Mu-type opioid receptor (Cavia porcellus) (P97266 whole entry): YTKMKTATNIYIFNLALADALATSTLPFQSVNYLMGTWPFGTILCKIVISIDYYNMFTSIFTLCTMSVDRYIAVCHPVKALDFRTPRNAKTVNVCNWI

Mus musculus [9] = species: Mus musculus; test: Antagonistic activity against DADLE in smooth muscle preparation (MVD); format: functional, Muscle tissue; method in brief: as §3
Cavia porcellus [10] = species: Cavia porcellus; test: Antagonistic activity against EK in guinea pig ileal longitudinal muscle (GPI); format: functional, Muscle tissue; method in brief: as §3
Mus musculus [11] = species: Mus musculus; test: The compound was evaluated for antagonistic activity by incubating with the smooth muscle preparation (MVD) for 15 min prior to testing with morphine; format: functional, Muscle tissue; method in brief: as §3
Cavia porcellus [12] = species: Cavia porcellus; test: The compound was evaluated for antagonistic activity by incubating with the smooth muscle preparation (GPI) for 15 min prior to testing with Ethylketazocine (EK); format: functional, Muscle tissue; method in brief: as §3
Mus musculus [13] = species: Mus musculus; test: The compound was evaluated for antagonistic activity by incubating with the smooth muscle preparation (MVD) for 15 min prior to testing with DADLE; format: functional, Muscle tissue; method in brief: as §3
Cavia porcellus [14] = species: Cavia porcellus; test: The compound was evaluated for antagonistic activity by incubating with the smooth muscle preparation (GPI) for 15 min prior to testing with morphine; format: functional, Muscle tissue; method in brief: as §3
Opioid receptor = Opioid receptor (Mus musculus, UniProt P42866+P32300+P33534); test: Compound was tested for agonistic activity against the opioid receptor in electrically stimulated mouse vas deference; format: functional; method in brief: as §2
Mu-type opioid receptor = Mu-type opioid receptor (Cavia porcellus, UniProt P97266); test: The compound was evaluated for binding affinity against opioid receptor mu in guinea pig brain membranes using [3H]- DAMGO as ligand; format: cell membranes, Membrane
Sequence of Mu-type opioid receptor (P97266 whole entry): as above
Method in brief: (§4)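 Competition binding on guinea pig brain membranes. δ sites labelled with [3H]DPDPE, μ with [3H]DAMGO, κ with [3H]U69593. A footnote also describes κ labelling with [3H]ethylketazocine in the presence of 1 µM DAMGO.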

[15] = target: Kappa-type opioid receptor (Cavia porcellus, UniProt P41144); test: The compound was evaluated for binding affinity against the opioid receptor kappa in guinea pig brain membranes using [3H]- U-69,593; format: cell membranes, Membrane; method in brief: as §4
Sequence of Kappa-type opioid receptor (P41144 whole entry): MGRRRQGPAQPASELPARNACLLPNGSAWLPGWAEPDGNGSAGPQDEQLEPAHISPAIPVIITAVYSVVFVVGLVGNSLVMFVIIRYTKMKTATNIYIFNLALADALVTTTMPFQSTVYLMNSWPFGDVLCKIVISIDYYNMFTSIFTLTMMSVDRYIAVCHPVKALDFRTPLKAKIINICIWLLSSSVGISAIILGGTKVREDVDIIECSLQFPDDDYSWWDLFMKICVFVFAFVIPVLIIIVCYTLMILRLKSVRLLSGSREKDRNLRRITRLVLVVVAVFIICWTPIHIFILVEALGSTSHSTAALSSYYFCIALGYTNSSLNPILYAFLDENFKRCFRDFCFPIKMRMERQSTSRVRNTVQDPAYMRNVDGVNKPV

Mus musculus [16] = species: Mus musculus; test: The compound was evaluated for antinociceptive potency using tail flick assay in mice; format: functional; method in brief: as §1
Cavia porcellus [17] = species: Cavia porcellus; test: Opiod agonistic activity against delta enriched smooth muscle preparation; format: functional; conditions: Muscle tissue

Oc1ccc2c3c1O[C@H]1c4[nH]c5ccccc5c4C[C@@]4(O)[C@@H](C2)N(CC2CC2)CC[C@]314 [NALTRINDOLE]
ED50 (Mus musculus [1]): 0.04 nM

CN1CC[C@]23c4c5ccc(O)c4O[C@H]2c2[nH]c4ccccc4c2C[C@@]3(O)[C@H]1C5 [OXYMORPHINDOLE]
ED50 (Mus musculus [1]): 0.019 nM | Max response (Mus musculus [2]): 65% | IC50 ratio (Mus musculus [3]): 0.9 | Max response (Cavia porcellus [4]): 12% | Ratio [5]: 6380 | IC50 ratio (Cavia porcellus [6]): 0.9 | Ki [7]: 0.7 nM | Ratio [8]: 669 | IC50 ratio (Mus musculus [9]): 1.3 | IC50 ratio (Cavia porcellus [10]): 0.9

CN1CC[C@]23c4c5ccc(O)c4O[C@H]2c2[nH]c4ccccc4c2C[C@H]3[C@H]1C5
Max response (Mus musculus [2]): 34% | IC50 ratio (Mus musculus [3]): 0.9 | Max response (Cavia porcellus [4]): 9% | IC50 ratio (Cavia porcellus [6]): 1 | IC50 ratio (Mus musculus [9]): 4.2 | IC50 ratio (Cavia porcellus [10]): 0.5

CN1CC[C@]23c4c5ccc(O)c4O[C@H]2c2oc4ccccc4c2C[C@@]3(O)[C@H]1C5
IC50 ratio (Mus musculus [11]): 0.8 | Max response (Mus musculus [2]): 41% | Max response (Cavia porcellus [4]): 23% | IC50 ratio (Cavia porcellus [12]): 0.8 | IC50 ratio (Mus musculus [13]): 10.2 | IC50 ratio (Cavia porcellus [14]): 0.5

Oc1ccc2c3c1O[C@H]1c4[nH]c5ccccc5c4C[C@H]4C(C2)NCC[C@]314
IC50 ratio (Mus musculus [3]): 1 | Max response (Cavia porcellus [4]): 20% | IC50 (Opioid receptor): 85 nM | Ratio [5]: 176 | Ki (Mu-type opioid receptor): 375 nM | IC50 ratio (Cavia porcellus [6]): 0.6 | Ratio [8]: 71 | IC50 ratio (Mus musculus [9]): 0.8 | IC50 ratio (Cavia porcellus [10]): 1.3 | Ki [15]: 5.3 nM

Oc1ccc2c3c1O[C@H]1c4[nH]c5ccccc5c4C[C@H]4[C@@H](C2)N(CCc2ccccc2)CC[C@]314
IC50 ratio (Mus musculus [3]): 0.9 | Max response (Cavia porcellus [4]): 1900% | IC50 (Opioid receptor): 179 nM | ED50 (Mus musculus [16]): 6.3 nmol/mouse | Ratio [5]: 120 | Ki (Mu-type opioid receptor): 173 nM | IC50 ratio (Cavia porcellus [6]): 0.8 | Ratio [8]: 8 | IC50 ratio (Mus musculus [9]): 0.6 | IC50 (Cavia porcellus [17]): 174 nM | IC50 ratio (Cavia porcellus [10]): 0.9 | Ki [15]: 2620 nM
